In ChEMBL document CHEMBL4196006, “Aryl thiosemicarbazones for the treatment of trypanosomatidic infections” (Eur J Med Chem, 2018):
The source made the active and inactive calls. The rule behind the calls is not given here.

What was measured:
[1] = molecular target: CYP2C9 (Homo sapiens, UniProt P11712); assay: Inhibition of human microsomal CYP2C9 expressed in baculovirus infected BTI-TN-5B1-4 cells at 10 uM incubated for 30 mins by luciferase assay relative to control; assay type: ADME
Procedure, shortened: (§1)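 CYP1A2, 2C9, 2C19, 2D6 and 3A4 in microsomes from baculovirus-infected insect cells, each with a P450-Glo luminogenic substrate. Inhibition read as loss of light; single-point at 10 μM, triplicate.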

[2] = molecular target: Aurora kinase B (Homo sapiens, UniProt Q96GD4); assay: Inhibition of recombinant full-length human aurora B kinase expressed in baculovirus system at 10 uM using MBP as substrate incubated for 45 mins by ADP-glo kinase assay; conditions: probe MBP
Procedure, shortened: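 Aurora B activity measured as ADP formation via coupled luciferase ADP-Glo luminescence; single-point at 10 μM, triplicate.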

[3] = test system: Trypanosoma brucei; assay: Potentiation of methotrexate-induced antitrypanosomal activity against Trypanosoma brucei Lister 427 bloodstream form at 10 uM after 72 hrs by resazurin dye-based assay; assay type: functional
[4] = test system: Leishmania infantum; assay: Antileishmanial activity against Leishmania infantum amastigote form assessed as parasite growth inhibition at 50 uM after 72 hrs by steady-Glo reagent based assay relative to control; assay type: functional; conditions: read-out: GI
Procedure, shortened: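 Intramacrophage L. infantum amastigotes in THP-1-derived macrophages, tested at 50 μM or in dose-response. Plates held 72 h at 37 °C, 5% CO2. Medium was replaced by PBS, macrophages lysed, and parasites read by Steady-Glo luminescence. High-content imaging gave host cell number, infection ratio (infected/total cells) and parasites per infected cell. Values are means of at least two independent experiments.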

[5] = molecular target: T1, Pteridine reductase 1 (Leishmania major) (UniProt Q01782); assay: Inhibition of Leishmania major PTR1 at 50 uM using H2B as substrate in presence of NADPH by photometric analysis relative to control
T1 sequence (whole entry): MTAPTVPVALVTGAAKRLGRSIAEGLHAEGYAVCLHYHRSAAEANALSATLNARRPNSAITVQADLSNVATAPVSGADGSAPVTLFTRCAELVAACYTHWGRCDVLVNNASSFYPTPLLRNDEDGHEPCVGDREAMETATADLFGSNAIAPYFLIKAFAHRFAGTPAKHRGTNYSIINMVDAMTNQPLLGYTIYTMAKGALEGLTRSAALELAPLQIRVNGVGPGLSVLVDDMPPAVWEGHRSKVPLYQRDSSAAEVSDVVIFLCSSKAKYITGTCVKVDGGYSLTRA

[6] = test system: Trypanosoma cruzi; assay: Antitrypanosomal activity against Trypanosoma cruzi amastigote form infected in human U2OS cells assessed as parasite growth inhibition at 50 uM after 72 hrs relative to control; assay type: functional; conditions: read-out: GI
Procedure, shortened: (§2)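 U2OS monolayers grown for 24 h, then infected with tissue-derived trypomastigotes of T. cruzi Y strain. Compounds were added 24 h after infection at 50 μM (single-point) or in dose-response, with 72 h exposure. Plates were fixed, stained and analysed by high-content imaging; activity was normalized to infected and non-infected controls. Means of at least two experiments; benznidazole as reference.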

[7] = molecular target: CYP3A4 (Homo sapiens, UniProt P08684); assay: Inhibition of human microsomal CYP3A4 expressed in baculovirus infected BTI-TN-5B1-4 cells at 10 uM incubated for 30 mins by luciferase assay relative to control; assay type: ADME; procedure, shortened: as §1
[8] = test system: Trypanosoma brucei; assay: Potentiation of methotrexate-induced antitrypanosomal activity against Trypanosoma brucei Lister 427 bloodstream form at 10 uM after 72 hrs by resazurin dye-based assay relative to control; assay type: functional
[9] = Cytotoxicity against human THP1 cells assessed as viable cells at 100 uM after 72 hrs by MTT assay relative to control; assay type: cell-based, THP-1; conditions: read-out: Activity
Procedure, shortened: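 THP-1-derived macrophages exposed to compounds for 72 h, tested at 100 μM or in dose-response; viability read by MTT colorimetric assay.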

[10] = test system: Trypanosoma brucei; assay: Antitrypanosomal activity against Trypanosoma brucei Lister 427 bloodstream form at 10 uM after 72 hrs by resazurin dye-based assay relative to control; assay type: functional
[11] = molecular target: CYP2C19 (Homo sapiens, UniProt P33261); assay: Inhibition of human microsomal CYP2C19 expressed in baculovirus infected BTI-TN-5B1-4 cells at 10 uM incubated for 30 mins by luciferase assay relative to control; assay type: ADME; procedure, shortened: as §1
[12] = molecular target: T2, Pteridine reductase, putative (Trypanosoma brucei) (UniProt Q581W1); assay: Inhibition of Trypanosoma brucei PTR1 at 50 uM using H2B as substrate in presence of NADPH by photometric analysis relative to control
T2 sequence (whole entry): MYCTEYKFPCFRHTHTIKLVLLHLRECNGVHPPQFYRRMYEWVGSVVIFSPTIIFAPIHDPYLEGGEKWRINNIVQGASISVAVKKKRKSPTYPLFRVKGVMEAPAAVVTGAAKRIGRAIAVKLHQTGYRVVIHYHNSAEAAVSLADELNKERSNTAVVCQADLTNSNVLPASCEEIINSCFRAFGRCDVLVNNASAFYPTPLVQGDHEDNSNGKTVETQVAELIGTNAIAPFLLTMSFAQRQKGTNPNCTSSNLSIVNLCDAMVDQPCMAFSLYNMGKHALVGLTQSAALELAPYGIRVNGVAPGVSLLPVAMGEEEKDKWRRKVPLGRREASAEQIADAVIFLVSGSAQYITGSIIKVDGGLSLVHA

[13] = Cytotoxicity against human U2OS cells assessed as viable cells at 50 uM after 72 hrs by MTT assay relative to control; assay type: cell-based; conditions: read-out: Activity
[14] = test system: A549; assay: Cytotoxicity against human A549 cells assessed as growth inhibition at 10 uM after 48 hrs by CellTiter-Glo assay relative to control; values are per cent of control; conditions: a549, 48 h, 10 µM
[15] = molecular target: CYP2D6 (Homo sapiens, UniProt P10635); assay: Inhibition of human microsomal CYP2D6 expressed in baculovirus infected BTI-TN-5B1-4 cells at 10 uM incubated for 30 mins by luciferase assay relative to control; assay type: ADME; procedure, shortened: as §1
[16] = molecular target: T3, CYP1A2 (Homo sapiens, UniProt P05177); assay: Inhibition of human microsomal CYP1A2 expressed in baculovirus infected BTI-TN-5B1-4 cells at 10 uM incubated for 30 mins by luciferase assay relative to control; assay type: ADME; procedure, shortened: as §1
T3 sequence (P05177 whole entry): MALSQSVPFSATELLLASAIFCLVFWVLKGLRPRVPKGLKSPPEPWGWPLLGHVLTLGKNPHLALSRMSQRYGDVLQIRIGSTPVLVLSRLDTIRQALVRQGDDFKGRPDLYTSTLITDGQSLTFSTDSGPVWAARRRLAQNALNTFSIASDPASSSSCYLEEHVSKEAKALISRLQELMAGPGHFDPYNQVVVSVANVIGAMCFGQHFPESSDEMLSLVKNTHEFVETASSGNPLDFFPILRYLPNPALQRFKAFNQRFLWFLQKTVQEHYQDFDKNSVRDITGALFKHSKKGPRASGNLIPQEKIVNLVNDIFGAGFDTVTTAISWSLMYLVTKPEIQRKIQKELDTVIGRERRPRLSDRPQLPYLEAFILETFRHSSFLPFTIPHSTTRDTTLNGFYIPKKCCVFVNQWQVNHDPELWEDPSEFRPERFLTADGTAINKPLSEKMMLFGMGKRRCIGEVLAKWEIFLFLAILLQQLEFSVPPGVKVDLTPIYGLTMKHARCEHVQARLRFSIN

[17] = molecular target: hERG (KCNH2) (Homo sapiens, UniProt Q12809); assay: Inhibition of human ERG at 10 uM incubated for 2 hrs by fluorescence polarisation assay relative to control
[18] = Cytotoxicity against human WI38 cells assessed as growth inhibition at 10 uM after 48 hrs by CellTiter-Glo assay relative to control; values are per cent of control; conditions: WI38 cells
[19] = test system: Trypanosoma brucei; assay: Antitrypanosomal activity against Trypanosoma brucei Lister 427 bloodstream form assessed as parasite growth inhibition at 50 uM after 72 hrs by SYBR Green assay relative to control; assay type: functional; conditions: for inhibition of growth at 50 µM: Lister 427, 72 h, read-out: GI
[20] = Cytotoxicity against human 786-O cells assessed as inhibition of mitochondrial viability at 10 uM after 6 hrs by CMXRos staining based assay relative to control; assay type: cell-based, 786-0; conditions: read-out: INH
Procedure, shortened: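 Mitochondrial toxicity monitored by MitoTracker Red CMXRos uptake and high-content imaging; compound at 10 μM, triplicate.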

[21] = Cytotoxicity against human A549 cells assessed as growth inhibition at 10 uM after 48 hrs by CellTiter-Glo assay relative to control; values are per cent of control; conditions: A549 cells
[22] = test system: Trypanosoma cruzi; assay: Antitrypanosomal activity against Trypanosoma cruzi amastigote form infected in human U2OS cells assessed as parasite growth inhibition after 72 hrs; assay type: functional, organism-based; procedure, shortened: as §2
[23] = test system: Trypanosoma brucei; assay: Antitrypanosomal activity against Trypanosoma brucei Lister 427 bloodstream form after 72 hrs by SYBR Green assay; assay type: functional, organism-based; conditions: Lister 427, 72 h
[24] = Cytotoxicity against human U2OS cells assessed as decrease in viable cells after 72 hrs by cell number count in anti-T. cruzi high content imaging assay; conditions: U2OS cells
[25] = Selectivity index, ratio of CC50 for human U2OS cells to EC50 for Trypanosoma cruzi amastigote form; assay type: toxicity; conditions: read-out: Ratio CC50/EC50
Procedure, shortened: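 Selectivity index = CC50 in the human host or cytotoxicity cell line divided by parasite EC50.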

Sequence of CYP3A4 (P08684 whole entry): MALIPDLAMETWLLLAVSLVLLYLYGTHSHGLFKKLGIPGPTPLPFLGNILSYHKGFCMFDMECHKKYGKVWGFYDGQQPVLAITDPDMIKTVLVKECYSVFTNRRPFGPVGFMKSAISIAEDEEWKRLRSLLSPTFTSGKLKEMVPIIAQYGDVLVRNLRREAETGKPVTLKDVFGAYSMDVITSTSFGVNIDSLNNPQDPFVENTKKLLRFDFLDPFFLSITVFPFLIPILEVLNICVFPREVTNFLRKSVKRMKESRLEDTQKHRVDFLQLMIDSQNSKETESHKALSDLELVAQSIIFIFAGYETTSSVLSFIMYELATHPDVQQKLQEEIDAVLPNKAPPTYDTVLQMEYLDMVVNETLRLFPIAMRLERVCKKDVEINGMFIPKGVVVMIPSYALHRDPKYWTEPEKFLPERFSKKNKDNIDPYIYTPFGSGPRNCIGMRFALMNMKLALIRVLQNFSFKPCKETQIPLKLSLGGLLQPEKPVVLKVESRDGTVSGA
Sequence of CYP2D6 (P10635 whole entry): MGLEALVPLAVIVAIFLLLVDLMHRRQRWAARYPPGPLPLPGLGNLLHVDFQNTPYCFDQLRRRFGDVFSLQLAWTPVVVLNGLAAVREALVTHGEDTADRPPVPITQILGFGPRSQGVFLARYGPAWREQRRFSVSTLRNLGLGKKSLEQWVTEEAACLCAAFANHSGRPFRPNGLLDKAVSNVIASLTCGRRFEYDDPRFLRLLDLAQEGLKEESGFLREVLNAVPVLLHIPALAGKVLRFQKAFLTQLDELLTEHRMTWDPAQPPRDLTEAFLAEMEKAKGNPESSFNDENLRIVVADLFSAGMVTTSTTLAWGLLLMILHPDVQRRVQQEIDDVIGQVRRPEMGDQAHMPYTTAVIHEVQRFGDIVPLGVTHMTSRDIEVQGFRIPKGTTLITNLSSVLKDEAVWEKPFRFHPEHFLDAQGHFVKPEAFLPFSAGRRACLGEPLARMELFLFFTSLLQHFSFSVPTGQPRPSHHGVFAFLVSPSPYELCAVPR
Sequence of CYP2C19 (P33261 whole entry): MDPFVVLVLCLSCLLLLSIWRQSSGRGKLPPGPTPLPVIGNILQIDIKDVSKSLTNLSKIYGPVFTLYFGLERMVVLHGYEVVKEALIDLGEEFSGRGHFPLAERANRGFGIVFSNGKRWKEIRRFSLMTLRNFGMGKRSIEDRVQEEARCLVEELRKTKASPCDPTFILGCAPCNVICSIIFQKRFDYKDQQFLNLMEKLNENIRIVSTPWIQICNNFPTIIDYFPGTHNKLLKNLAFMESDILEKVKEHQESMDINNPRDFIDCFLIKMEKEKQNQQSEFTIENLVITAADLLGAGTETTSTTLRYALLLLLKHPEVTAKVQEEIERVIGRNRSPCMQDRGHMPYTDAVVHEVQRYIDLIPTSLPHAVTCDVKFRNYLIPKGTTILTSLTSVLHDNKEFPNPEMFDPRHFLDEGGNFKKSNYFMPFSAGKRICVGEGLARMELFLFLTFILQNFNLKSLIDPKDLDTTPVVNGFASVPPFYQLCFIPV
Sequence of CYP2C9 (P11712 whole entry): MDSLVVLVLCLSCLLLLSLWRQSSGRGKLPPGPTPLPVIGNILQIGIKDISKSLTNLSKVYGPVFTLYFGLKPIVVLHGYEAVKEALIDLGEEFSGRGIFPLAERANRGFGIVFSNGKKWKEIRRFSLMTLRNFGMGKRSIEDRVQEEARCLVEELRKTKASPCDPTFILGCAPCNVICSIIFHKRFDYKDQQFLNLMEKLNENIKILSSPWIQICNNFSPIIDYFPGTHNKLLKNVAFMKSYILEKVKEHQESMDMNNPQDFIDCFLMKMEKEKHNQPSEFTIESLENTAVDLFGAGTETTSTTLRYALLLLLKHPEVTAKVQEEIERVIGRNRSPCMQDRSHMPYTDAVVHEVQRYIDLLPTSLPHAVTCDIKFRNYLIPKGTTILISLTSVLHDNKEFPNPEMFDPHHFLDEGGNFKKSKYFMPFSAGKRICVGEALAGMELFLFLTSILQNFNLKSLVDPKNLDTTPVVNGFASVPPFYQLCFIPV
Sequence of Aurora kinase B (Q96GD4 whole entry): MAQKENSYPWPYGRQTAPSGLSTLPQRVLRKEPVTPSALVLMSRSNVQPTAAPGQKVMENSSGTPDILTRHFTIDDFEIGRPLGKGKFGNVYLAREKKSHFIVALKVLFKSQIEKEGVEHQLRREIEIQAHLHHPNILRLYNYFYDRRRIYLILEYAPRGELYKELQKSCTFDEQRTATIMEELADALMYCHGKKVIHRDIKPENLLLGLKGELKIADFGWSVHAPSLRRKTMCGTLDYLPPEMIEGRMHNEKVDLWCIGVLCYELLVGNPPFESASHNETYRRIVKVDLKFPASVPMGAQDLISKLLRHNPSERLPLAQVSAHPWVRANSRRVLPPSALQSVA
Sequence of hERG (KCNH2) (Q12809 whole entry): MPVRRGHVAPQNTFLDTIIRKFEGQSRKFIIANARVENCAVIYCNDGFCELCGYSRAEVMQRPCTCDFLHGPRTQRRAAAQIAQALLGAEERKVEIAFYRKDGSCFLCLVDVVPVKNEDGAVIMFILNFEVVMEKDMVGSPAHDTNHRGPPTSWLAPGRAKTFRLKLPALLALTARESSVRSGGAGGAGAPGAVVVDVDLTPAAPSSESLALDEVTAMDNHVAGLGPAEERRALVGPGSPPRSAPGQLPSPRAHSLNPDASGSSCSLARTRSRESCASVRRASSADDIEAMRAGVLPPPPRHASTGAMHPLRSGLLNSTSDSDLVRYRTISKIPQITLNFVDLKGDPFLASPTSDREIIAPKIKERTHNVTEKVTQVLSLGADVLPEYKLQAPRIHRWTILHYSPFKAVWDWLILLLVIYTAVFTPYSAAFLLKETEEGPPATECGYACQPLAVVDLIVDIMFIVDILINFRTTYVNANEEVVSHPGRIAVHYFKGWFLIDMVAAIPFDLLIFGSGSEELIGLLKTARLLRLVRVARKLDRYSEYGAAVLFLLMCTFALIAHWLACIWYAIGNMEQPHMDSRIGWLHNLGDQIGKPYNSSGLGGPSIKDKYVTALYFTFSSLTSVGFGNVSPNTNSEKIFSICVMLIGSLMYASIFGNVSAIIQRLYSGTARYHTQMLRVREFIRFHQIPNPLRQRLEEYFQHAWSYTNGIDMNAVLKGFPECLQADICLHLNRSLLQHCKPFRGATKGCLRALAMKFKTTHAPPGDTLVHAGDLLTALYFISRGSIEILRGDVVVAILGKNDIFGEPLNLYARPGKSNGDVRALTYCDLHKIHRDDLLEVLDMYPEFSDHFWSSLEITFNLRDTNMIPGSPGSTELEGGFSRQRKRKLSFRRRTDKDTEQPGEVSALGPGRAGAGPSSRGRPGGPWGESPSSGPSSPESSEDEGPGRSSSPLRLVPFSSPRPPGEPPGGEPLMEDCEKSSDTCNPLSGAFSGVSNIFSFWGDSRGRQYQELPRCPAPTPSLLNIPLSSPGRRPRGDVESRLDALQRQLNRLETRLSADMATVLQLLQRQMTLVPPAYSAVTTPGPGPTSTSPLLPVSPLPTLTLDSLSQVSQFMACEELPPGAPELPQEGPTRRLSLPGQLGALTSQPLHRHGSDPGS

| inhibition at 0.5 h, 10 µM [1] [%] | inhibition at 0.75 h, 10 µM [2] [%] | inhibition [5] [%] | inhibition at 0.5 h, 10 µM [7] [%] | inhibition at 0.5 h, 10 µM [11] [%] | inhibition [12] [%] | inhibition at 0.5 h, 10 µM [15] [%] | inhibition at 0.5 h, 10 µM [16] [%] | EC50 [22] [µM] | SMILES | PF [3] | inhibition of growth at 50 µM [4] [%] | inhibition of growth at 50 µM [6] [%] | Activity [8] [%] | viability at 72 h, 100 µM [9] [%] | Activity [10] [%] | viability at 72 h, 50 µM [13] [%] | inhibition at 2 h, 10 µM [17] [%] | cell growth (% of control) at 48 h, 10 µM [18] [%] | cytotoxicity at 6 h, 10 µM [20] [%] | cell growth (% of control) at 48 h, 10 µM [21] [%] | further results |
| --- | --- | --- | --- | --- | --- | --- | --- | --- | --- | --- | --- | --- | --- | --- | --- | --- | --- | --- | --- | --- | --- |
| -9.43 | -18.2 | 4.04 | -14.8 | -44.2 | 4.77 | 0.08 | 34.3 |  | COc1cccc(OC)c1/C=N/NC(N)=S | 0.66 | 25.3 | 74.3 | 21.83 | 76.8 | 8.83 | 21.7 | -1.27 | 114 | -12.3 |  | cell growth (% of control) [14]: 162.27%; growth inhibition (GI) [19]: inactive |
| 9.11 | -5.47 | 9.09 | -13.1 | -36.7 | 8.92 | 3.17 | 18.3 | 1.59 | NC(=S)N/N=C/C=C/c1ccccc1 | 2.37 | 45.9 | 94.6 | 84.5 | 44.1 | 11.33 | 76.1 | 7.23 | 82.8 | -2.97 | 129 | EC50 [23]: 16.9 µM; CC50 at 72 h [24]: > 44 µM; inhibition of growth at 50 µM [19]: 91.7%; selectivity ratio [25]: > 1 |
| 12.4 | -12.2 | 11.2 | -15.9 | -38.2 | 9.49 | 35.9 | 27 | 2.58 to 29.5 | CSc1ccc(/C=N/NC(N)=S)cc1 | 2.24 | 34.1 | 89.3 | 88.67 | 35.7 | 15.33 | 42.7 | -2.87 | 107 | -10.8 | 136 | EC50 [23]: 44.4 µM; CC50 at 72 h [24]: > 44 µM; inhibition of growth at 50 µM [19]: 82.6%; selectivity ratio [25]: > 17 |
